ChEMBL document CHEMBL5303300, “EUbOPEN Chemogenomics Library - Multiplex” (2023)
“And” between values parts separate entries of the source, which are not always exact repeats. Equal entries are not always repeated.

Test system: HEK-293T
Assay: Multiplex assay against HEK293T
Type: toxicity, cell-based
Details: human, number of replicates 2
How it was run: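 Imaging took place on a CQ1 microscope at 37°C and 5% CO2 once compound had been added to live cells stained at seeding with Hoechst33342, BioTracker Green Microtubule Cytoskeleton Dye, MitoTracker Red and Annexin V Alexa Fluor 680. CellPathfinder machine-learning gating classed cells as Hoechst high-intensity objects or normal cells, classed normal cells as having healthy, pyknosed or fragmented nuclei, and classed pyknosed cells as mitotic or apoptotic. Tubulin, mitochondrial-mass and membrane-permeability phenotypes are per cents of the healthy-nucleus cells.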

[1] = 12 h, 1 µM, compound concentration 1 uM
[2] = 12 h, 10 µM, compound concentration 10 uM
[3] = 24 h, 1 µM, compound concentration 1 uM
[4] = 24 h, 10 µM, compound concentration 10 uM
[5] = 48 h, 1 µM, compound concentration 1 uM
[6] = 48 h, 10 µM, compound concentration 10 uM

## CNc1ncc2cc(-c3ccc(-c4cccc(C)n4)cc3Cl)c(=O)n(C[C@H]3OC[C@H](N)CO3)c2n1
[1]
  Population Apoptotic (%): 57% and 63%
  Population Fragmented Nuclei (%): 2%
  Population Healthy Nuclei (%): 85% and 82%
  Population Hoechst High Intensity Objects (%): 5% and 6%
  Population Membrane Permeable-Phenotype (%): 7% and 3%
  Population Mitochondria Different-Phenotype (%): 8% and 9%
  Population Mitotic Cells (%): 42% and 36%
  Population Normal (%): 94% and 93%
  Population Pyknosed Nuclei (%): 11% and 15%
  Population Tubulin-Different-Phenotype (%): 28% and 30%
  Total Cell Count: 581 and 605
[2]
  Population Apoptotic (%): 36% and 26%
  Population Fragmented Nuclei (%): 6% and 8%
  Population Healthy Nuclei (%): 79% and 76%
  Population Hoechst High Intensity Objects (%): 30%
  Population Membrane Permeable-Phenotype (%): 25% and 20%
  Population Mitochondria Different-Phenotype (%): 7% and 6%
  Population Mitotic Cells (%): 63% and 73%
  Population Normal (%): 69%
  Population Pyknosed Nuclei (%): 13% and 15%
  Population Tubulin-Different-Phenotype (%): 57% and 65%
  Total Cell Count: 885 and 788
[3]
  Population Apoptotic (%): 51% and 54%
  Population Fragmented Nuclei (%): 3%
  Population Healthy Nuclei (%): 88% and 85%
  Population Hoechst High Intensity Objects (%): 3% and 5%
  Population Membrane Permeable-Phenotype (%): 2% and 3%
  Population Mitochondria Different-Phenotype (%): 2% and 5%
  Population Mitotic Cells (%): 48% and 45%
  Population Normal (%): 96% and 94%
  Population Pyknosed Nuclei (%): 8% and 11%
  Population Tubulin-Different-Phenotype (%): 11% and 16%
  Total Cell Count: 923 and 803
[4]
  Population Apoptotic (%): 20%
  Population Fragmented Nuclei (%): 6% and 8%
  Population Healthy Nuclei (%): 68% and 69%
  Population Hoechst High Intensity Objects (%): 31% and 34%
  Population Membrane Permeable-Phenotype (%): 18% and 11%
  Population Mitochondria Different-Phenotype (%): 4% and 3%
  Population Mitotic Cells (%): 79%
  Population Normal (%): 68% and 65%
  Population Pyknosed Nuclei (%): 25% and 22%
  Population Tubulin-Different-Phenotype (%): 52% and 46%
  Total Cell Count: 1101 and 1092
[5]
  Population Apoptotic (%): 20% and 34%
  Population Fragmented Nuclei (%): 9% and 6%
  Population Healthy Nuclei (%): 85% and 88%
  Population Hoechst High Intensity Objects (%): 6% and 5%
  Population Membrane Permeable-Phenotype (%): 3% and 2%
  Population Mitochondria Different-Phenotype (%): 0% and 2%
  Population Mitotic Cells (%): 80% and 65%
  Population Normal (%): 93% and 94%
  Population Pyknosed Nuclei (%): 4%
  Population Tubulin-Different-Phenotype (%): 7% and 9%
  Total Cell Count: 1888 and 1385
[6]
  Population Apoptotic (%): 13% and 10%
  Population Fragmented Nuclei (%): 4% and 6%
  Population Healthy Nuclei (%): 68% and 70%
  Population Hoechst High Intensity Objects (%): 28% and 30%
  Population Membrane Permeable-Phenotype (%): 11% and 4%
  Population Mitochondria Different-Phenotype (%): 2% and 1%
  Population Mitotic Cells (%): 86% and 89%
  Population Normal (%): 71% and 69%
  Population Pyknosed Nuclei (%): 26% and 22%
  Population Tubulin-Different-Phenotype (%): 26% and 21%
  Total Cell Count: 1638 and 1597

## C=CC(=O)Nc1cccc(C)c1Nc1ncc2cc(-c3c(Cl)c(OC)cc(OC)c3Cl)ccc2n1
[1]
  Population Apoptotic (%): 39% and 35%
  Population Fragmented Nuclei (%): 3%
  Population Healthy Nuclei (%): 87%
  Population Hoechst High Intensity Objects (%): 7% and 5%
  Population Membrane Permeable-Phenotype (%): 2% and 1%
  Population Mitochondria Different-Phenotype (%): 16% and 12%
  Population Mitotic Cells (%): 60% and 64%
  Population Normal (%): 92% and 94%
  Population Pyknosed Nuclei (%): 8% and 9%
  Population Tubulin-Different-Phenotype (%): 40% and 41%
  Total Cell Count: 760 and 929
[2]
  Population Apoptotic (%): 71% and 67%
  Population Fragmented Nuclei (%): 4%
  Population Healthy Nuclei (%): 71% and 77%
  Population Hoechst High Intensity Objects (%): 20% and 14%
  Population Membrane Permeable-Phenotype (%): 2% and 3%
  Population Mitochondria Different-Phenotype (%): 42% and 39%
  Population Mitotic Cells (%): 28% and 32%
  Population Normal (%): 79% and 85%
  Population Pyknosed Nuclei (%): 24% and 18%
  Population Tubulin-Different-Phenotype (%): 55% and 47%
  Total Cell Count: 374 and 381
[3]
  Population Apoptotic (%): 35% and 39%
  Population Fragmented Nuclei (%): 6% and 4%
  Population Healthy Nuclei (%): 85% and 88%
  Population Hoechst High Intensity Objects (%): 5% and 7%
  Population Membrane Permeable-Phenotype (%): 1% and 0%
  Population Mitochondria Different-Phenotype (%): 4% and 6%
  Population Mitotic Cells (%): 64% and 60%
  Population Normal (%): 94% and 92%
  Population Pyknosed Nuclei (%): 7%
  Population Tubulin-Different-Phenotype (%): 26% and 25%
  Total Cell Count: 1252 and 1297
[4]
  Population Apoptotic (%): 70% and 60%
  Population Fragmented Nuclei (%): 5% and 3%
  Population Healthy Nuclei (%): 71% and 77%
  Population Hoechst High Intensity Objects (%): 17% and 11%
  Population Membrane Permeable-Phenotype (%): 2% and 0%
  Population Mitochondria Different-Phenotype (%): 32% and 24%
  Population Mitotic Cells (%): 29% and 40%
  Population Normal (%): 83% and 88%
  Population Pyknosed Nuclei (%): 23% and 18%
  Population Tubulin-Different-Phenotype (%): 32% and 29%
  Total Cell Count: 453 and 428
[5]
  Population Apoptotic (%): 12%
  Population Fragmented Nuclei (%): 12% and 9%
  Population Healthy Nuclei (%): 84% and 87%
  Population Hoechst High Intensity Objects (%): 8% and 11%
  Population Membrane Permeable-Phenotype (%): 5% and 2%
  Population Mitochondria Different-Phenotype (%): 0% and 1%
  Population Mitotic Cells (%): 87%
  Population Normal (%): 91% and 88%
  Population Pyknosed Nuclei (%): 2% and 3%
  Population Tubulin-Different-Phenotype (%): 10% and 15%
  Total Cell Count: 3082 and 2641
[6]
  Population Apoptotic (%): 50% and 52%
  Population Fragmented Nuclei (%): 5% and 3%
  Population Healthy Nuclei (%): 84% and 85%
  Population Hoechst High Intensity Objects (%): 11% and 8%
  Population Membrane Permeable-Phenotype (%): 1%
  Population Mitochondria Different-Phenotype (%): 8% and 9%
  Population Mitotic Cells (%): 50% and 47%
  Population Normal (%): 88% and 91%
  Population Pyknosed Nuclei (%): 9% and 11%
  Population Tubulin-Different-Phenotype (%): 12%
  Total Cell Count: 751 and 603
